Experimental data reported in ChEMBL document CHEMBL3259717, “Synthetic calanolides with bactericidal activity against replicating and nonreplicating Mycobacterium tuberculosis” (J Med Chem, 2014).
Converted amounts (≈) assume the structure as drawn. The source made the active and inactive calls. The calls are words filed in the database; no cut-off is given here.

Tests used:
[1] = Selectivity index, ratio of LD50 for human HepG2 cells to MIC90 for replicating form of Mycobacterium tuberculosis H37Rv; format: toxicity, cell-based; details: read-out: Selectivity Index
Method in brief: (§1)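 HepG2 in DMEM with 10% FBS, pyruvate, glutamine, HEPES and nonessential amino acids, seeded 3000 cells/well in 384-well plates. Compound for 2 days at 1% final DMSO. ATP read by CellTiter-Glo luminescence. LD50 = 50% drop in ATP signal vs DMSO. SI = LD50/MIC90 against replicating Mtb.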

[2] = tested on: Mycobacterium tuberculosis; assay: Bactericidal activity against wild type Mycobacterium tuberculosis H37Rv infected in IFN-gamma-stimulated primary human monocyte-derived macrophages assessed as reduction of log10CFU at 1 ug/mL incubated for 7 days followed by compound washout measured after 3 weeks; format: functional
Method in brief: (§2)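 Monocytes from healthy donors isolated by CD14 selection. Differentiated 2 weeks in 40% human plasma with 0.5 ng/mL GM-CSF and TNF-alpha, 10% O2. Then 5 ng/mL IFN-gamma overnight, infected with wild-type Mtb at MOI 0.1. Compound added at 24 h, 1% DMSO final, 7 days. Viability inspected visually; lysed in 0.55% Triton-X and plated on 7H11/OADC for CFU.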

[3] = tested on: Mycobacterium tuberculosis; assay: Bactericidal activity against non-replicating form of wild type Mycobacterium tuberculosis H37Rv assessed as reduction of log10CFU at 0.6 ug/mL after 7 to 8 days; format: functional
Method in brief: (§3)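 Wild-type Mtb single-cell suspension at OD 0.01 (R) or 0.1 (NR, in NR medium, 1% O2) in 96-well plates with compound for 7 days. Serial dilution in 7H9-ADN, plated on 7H11 agar with glycerol and OADC for CFU.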

[4] = Cytotoxicity against human HepG2 cells assessed as decrease in ATP signal after 2 days by CellTiter-Glo assay; format: cell-based; details: read-out: LD50; method in brief: as §1
[5] = tested on: Mycobacterium tuberculosis; assay: Antibacterial activity against replicating form of wild type Mycobacterium tuberculosis H37Rv assessed as growth inhibition after 7 days by high-throughput screening assay; format: functional; details: 168 h
Method in brief: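 Wild-type H37Rv in 7H9 with glycerol, tyloxapol, ADN, in 96-well plates. Set up as the 384-well screen: OD580 0.01 start, compound in DMSO, 7 days at 37 °C, 20% O2, 5% CO2. OD580 read; MIC90 = 90% growth inhibition vs DMSO control.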

[6] = tested on: Mycobacterium tuberculosis; assay: Bactericidal activity against replicating form of wild type Mycobacterium tuberculosis H37Rv assessed as reduction of log10CFU at 0.6 ug/mL after 7 to 8 days; format: functional; method in brief: as §3
[7] = tested on: Mycobacterium tuberculosis; assay: Antibacterial activity against non-replicating form of wild type Mycobacterium tuberculosis H37Rv assessed as growth inhibition after 3 days by high-throughput screening assay; format: functional; details: 72 h
[8] = Cytotoxicity against African green monkey Vero cells; format: cell-based; details: chlorocebus sabaeus, read-out: LD50 (the source's name)
[9] = Selectivity index, ratio of LD50 for African green monkey Vero cells to MIC for replicating form of Mycobacterium tuberculosis infected in African green monkey Vero cells; format: toxicity, cell-based; details: read-out: Selectivity Index
[10] = tested on: Mycobacterium tuberculosis; assay: Antimycobacterial activity against replicating form of Mycobacterium tuberculosis infected in African green monkey Vero cells assessed as growth inhibition; format: functional
[11] = tested on: Mycobacterium tuberculosis; assay: Bactericidal activity against wild type Mycobacterium tuberculosis H37Rv infected in IFN-gamma-stimulated primary human monocyte-derived macrophages assessed as reduction of log10CFU at 30 times MIC incubated for 7 days followed by compound washout measured after 3 weeks; format: functional; method in brief: as §2
[12] = Genotoxicity in mouse lymphoma cells; format: toxicity, cell-based
[13] = tested on: Mycobacterium tuberculosis; assay: Bactericidal activity against wild type Mycobacterium tuberculosis H37Rv infected in IFN-gamma-stimulated primary human monocyte-derived macrophages assessed as reduction of log10CFU incubated for 7 days followed by compound washout measured after 3 weeks; format: functional; method in brief: as §2
[14] = tested on: Mycolicibacterium smegmatis; assay: Antibacterial activity against Mycobacterium smegmatis assessed as growth inhibition at 10 ug/mL after 24 to 48 hrs relative to control; format: functional; details: read-out: GI
Method in brief: (§4)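 Log-phase cultures in their own media (M. smegmatis 7H9/glycerol/tyloxapol; E. coli, P. aeruginosa LB; S. aureus Mueller-Hinton; C. albicans YM) diluted to OD 0.01 in 96-well plates. Compound or DMSO added. Incubated 8−48 h with shaking at 37 °C (Candida at 30 °C). OD600 read.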

Pseudomonas aeruginosa = assay: Bactericidal activity against Pseudomonas aeruginosa PAO1 at <= 25 ug/mL after 6 to 18 hrs; format: functional, organism-based; method in brief: as §4
Escherichia coli = assay: Bactericidal activity against Escherichia coli at <= 25 ug/mL after 6 to 18 hrs; format: functional, organism-based; method in brief: as §4
Candida albicans = assay: Fungicidal activity against Candida albicans at <= 25 ug/mL after 6 to 18 hrs; format: functional, organism-based; method in brief: as §4
Staphylococcus aureus = assay: Bactericidal activity against Staphylococcus aureus ATCC 29213 at <= 25 ug/mL after 6 to 18 hrs; format: functional, organism-based; method in brief: as §4

CCCc1cc(=O)oc2c1c1c(c3oc([N+](=O)[O-])cc32)C=CC(C)(C)O1 gave a selectivity ratio [1] of 8, a log10cfu [2] of 1.8 and a log10cfu [3] of 2.6. For the same compound, the CC50 at 48 h [4] was 3 µg/mL (≈ 8.44 µM), the MIC90 [5] was 0.3 µg/mL (≈ 0.844 µM) and the log10cfu [6] was 3.1. For the same compound, the MIC90 [7] was 0.6 µg/mL (≈ 1.69 µM).

Compound CCCc1cc(=O)oc2c3c(c4c(c12)OC(C)(C)C=C4)O[C@H](C)[C@@H](C)[C@@H]3O [CALANOLIDE A] has a CC50 [8] of 7.6 µg/mL (≈ 20.5 µM), a selectivity ratio [9] of 2.4 and an MIC [10] of 3.1 µg/mL (≈ 8.37 µM).

CO[C@H]1/C=C/O[C@@]2(C)Oc3c(C)c(O)c4c(O)c(c(/C=N/N5CCN(C)CC5)c(O)c4c3C2=O)NC(=O)/C(C)=C\C=C\[C@H](C)[C@H](O)[C@@H](C)[C@@H](O)[C@@H](C)[C@H](OC(C)=O)[C@@H]1C [RIFAMPIN] gave a log10cfu [11] of 1.

In the case of CCCc1cc(=O)oc2c1c(OCc1ccc(F)cc1)cc1oc([N+](=O)[O-])cc12, the Activity [12] is reported as “Non-toxic”, the selectivity ratio [1] is reported as greater than 160 and the CC50 at 48 h [4] is reported as greater than 100 µg/mL. For the same compound, the log10cfu [13] was 1, the MIC90 [5] was 0.6 µg/mL (≈ 1.51 µM) and the MIC90 [7] was 3 µg/mL (≈ 7.55 µM).

For CCCc1cc(=O)oc2c1c1c(c3oc([N+](=O)[O-])cc32)CCC(C)(C)O1, the inhibition of growth at 10 µg/mL [14] was 20%, the selectivity ratio [1] was greater than 80 and the Activity (Pseudomonas aeruginosa) was “inactive”. For the same compound, the Activity (Escherichia coli) was “inactive”, the Activity (Candida albicans) was “inactive” and the log10cfu [3] was 2.1. For the same compound, the CC50 at 48 h [4] was greater than 50 µg/mL, the Activity (Staphylococcus aureus) was “inactive” and the log10cfu [13] was 2. For the same compound, the MIC90 [5] was 0.6 µg/mL (≈ 1.68 µM), the log10cfu [6] was 2.6 and the MIC90 [7] was 1 µg/mL (≈ 2.8 µM).

For CCCc1cc(=O)oc2c1c(OCCN1CCOCC1)cc1oc([N+](=O)[O-])cc12, the Activity [12] was “Non-toxic”, the selectivity ratio [1] was 125 and the CC50 at 48 h [4] was 10 µg/mL (≈ 24.9 µM). For the same compound, the log10cfu [13] was 1, the MIC90 [5] was 0.08 µg/mL (≈ 0.199 µM) and the MIC90 [7] was 0.2 µg/mL (≈ 0.497 µM).
